Measured values gathered from unrelated publications.
Protocols differ between the studies behind these lines.
Target: Serine/threonine-protein kinase DCLK3 (DCLK3, Homo sapiens, UniProt Q9C098)
Sequence (Q9C098 1-648, as in one of the studies): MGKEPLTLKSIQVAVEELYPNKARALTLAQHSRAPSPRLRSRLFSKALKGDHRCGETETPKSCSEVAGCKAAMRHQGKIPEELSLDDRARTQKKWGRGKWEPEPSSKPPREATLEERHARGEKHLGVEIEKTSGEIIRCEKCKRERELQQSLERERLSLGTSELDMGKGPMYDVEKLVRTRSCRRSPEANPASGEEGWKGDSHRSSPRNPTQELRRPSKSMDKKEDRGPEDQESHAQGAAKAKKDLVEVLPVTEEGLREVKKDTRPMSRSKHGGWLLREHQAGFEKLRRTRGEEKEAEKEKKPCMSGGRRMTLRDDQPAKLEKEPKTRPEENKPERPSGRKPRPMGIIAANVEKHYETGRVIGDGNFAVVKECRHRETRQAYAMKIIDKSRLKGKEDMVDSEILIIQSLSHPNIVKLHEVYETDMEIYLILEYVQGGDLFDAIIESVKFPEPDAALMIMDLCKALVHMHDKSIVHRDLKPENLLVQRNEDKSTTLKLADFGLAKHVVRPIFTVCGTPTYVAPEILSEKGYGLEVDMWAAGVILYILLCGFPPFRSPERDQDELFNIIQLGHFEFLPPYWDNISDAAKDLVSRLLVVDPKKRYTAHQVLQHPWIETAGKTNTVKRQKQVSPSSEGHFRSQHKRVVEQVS

SMILES	test	conditions	remaining binding
CNC(=O)[C@@H]1CC[C@@H](n2c(-c3ccc4cnccc4c3)nc3ccc(C(=O)NCc4cccc(C(N)=O)c4)cc32)C1	binding, competition with immobilised ligand	1 µM	100%
CN(C)c1nccc(-c2cnn3ncccc23)n1	binding	1 µM	100%
c1cncc(-c2cccc(Nc3nccc(NC4CCCCC4)n3)c2)c1	binding, competition with immobilised ligand	10 µM	80%
O=C(c1ccc(Nc2ncc(Cl)c(-c3cc4ccccc4s3)n2)cc1)N1CCC(N2CCCC2)CC1	binding, competition with immobilised ligand	1 µM	0.9%
Cn1cc(Cl)c2c(Oc3c(F)cc(Nc4cc(Cl)nc(N)n4)cc3F)ccnc21	cell-free assay, competition with immobilised ligand	0.1 µM	89%
Cc1cnn2ncc(-c3ccnc(N(C)C)n3)c2c1	binding	1 µM	93%
O=C(Nc1c[nH]nc1C(=O)NC1CCNCC1)c1cc(F)cc(F)c1	binding, competition with immobilised ligand	1 µM	93%
O=C(NCCCN1CCOCC1)c1ccc(Nc2nccc(-c3cc4ccccc4s3)n2)cc1	binding, competition with immobilised ligand	1 µM	0.4%
COc1cnc(Nc2cccc(S(N)(=O)=O)c2)nc1N1CCN(c2ccccc2)C(=O)C1	binding, competition with immobilised ligand	1 µM	100%
CN(C)c1ncnc(-c2ccc3nc(Nc4cc(CN5CCN(C(=O)CC(F)(F)F)CC5)ccn4)[nH]c3c2)c1Cl	cell-free assay, competition with immobilised ligand	1 µM	92%
CN(C)c1nccc(-c2cnc3ncccn23)n1	binding	1 µM	76%
C[C@H](c1cccc(C#N)c1)n1cc(Cl)cc(C(N)=O)c1=N	cell-free assay, competition with immobilised ligand	1 µM	99%
C[C@@H]1CCN(c2nccc(-c3cnn4ncccc34)n2)C1	binding	1 µM	100%
O=C(NCCCN1CCOCC1)c1ccc(Nc2ncc(Cl)c(-c3ccc(Cl)s3)n2)cc1	binding, competition with immobilised ligand	1 µM	1.9%
COc1ncc2cc3ccccc3nc2c1C#N	cell-free assay, competition with immobilised ligand	5 µM	100%
CC(C)(O)c1cncc(-c2nc3ccc(F)cc3n2C2CC2)c1	cell-free assay, competition with immobilised ligand	1 µM	100%
Nc1ncc2c(n1)-c1c([nH]c3ccc(C#CC4CC4)cc13)CCCC2	binding, competition with immobilised ligand	1 µM	100%
N[C@@H]1CCN(c2nccc(-c3cnn4ncccc34)n2)C1	binding	1 µM	100%
CC1=C(C#N)[C@@H](c2ccc3[nH]nc(C)c3c2)C(C#N)=C(c2ccc(Cl)cc2)N1	cell-free assay, competition with immobilised ligand	1 µM	71.3%
CN(CCCC(F)(F)F)c1nccc(-c2cnn3ncccc23)n1	binding	1 µM	85%
CCCCN(CCCC)C(=O)CN1C[C@@H](c2cc(OC)c3c(c2)OCO3)[C@H](C(=O)O)[C@H]1CC(C)(C)CCC	cell-free assay, competition with immobilised ligand	1 µM	100%
